Tests used:
[1] = system: human umbilical vein endothelial cell (HUVEC); assay: HUVEC proliferation assay; format: cell-based; details: read-out: IC50 HUVECs proliferation
VEGFR2 kinase = details: read-out: IC50 VEGFR2 kinase (reported); cited from earlier work
Male SD rats = assay: Drug plus three weeks hypoxia; format: in vivo, rat; details: for Right ventricular systolic pressure (RVSP): 17.8 µg/h Alzet osmotic pump for 14 of 21 days of hypoxia; for RVH compared to the normal control group: 28 days post-hypoxia; for Induction of severe PAH: drug plus hypoxia, rats
Outline: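 Male SD rats got test compound 20 mg/kg SC once or 17.8 μg/h by osmotic minipump, then 3 weeks at FiO2 10% and 14 or 28 days normoxia; untreated normoxic rats as controls. Under isoflurane, RV pressure by sternotomy catheter; RV free wall, IVS, LV weighed. Lungs perfused with 10% formalin, H&E 8 μm sections, lumen/media area ratio, ≥20 arterioles/section. RV Picro-Sirius red staining.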

[2] = biological target: T1, bone morphogenic protein receptor type 2 (BMPR2) (Homo sapiens, UniProt Q13873); assay: KdELECT assay, inhibitor binding constant for BMPR2
T1 sequence (Q13873 27-1038): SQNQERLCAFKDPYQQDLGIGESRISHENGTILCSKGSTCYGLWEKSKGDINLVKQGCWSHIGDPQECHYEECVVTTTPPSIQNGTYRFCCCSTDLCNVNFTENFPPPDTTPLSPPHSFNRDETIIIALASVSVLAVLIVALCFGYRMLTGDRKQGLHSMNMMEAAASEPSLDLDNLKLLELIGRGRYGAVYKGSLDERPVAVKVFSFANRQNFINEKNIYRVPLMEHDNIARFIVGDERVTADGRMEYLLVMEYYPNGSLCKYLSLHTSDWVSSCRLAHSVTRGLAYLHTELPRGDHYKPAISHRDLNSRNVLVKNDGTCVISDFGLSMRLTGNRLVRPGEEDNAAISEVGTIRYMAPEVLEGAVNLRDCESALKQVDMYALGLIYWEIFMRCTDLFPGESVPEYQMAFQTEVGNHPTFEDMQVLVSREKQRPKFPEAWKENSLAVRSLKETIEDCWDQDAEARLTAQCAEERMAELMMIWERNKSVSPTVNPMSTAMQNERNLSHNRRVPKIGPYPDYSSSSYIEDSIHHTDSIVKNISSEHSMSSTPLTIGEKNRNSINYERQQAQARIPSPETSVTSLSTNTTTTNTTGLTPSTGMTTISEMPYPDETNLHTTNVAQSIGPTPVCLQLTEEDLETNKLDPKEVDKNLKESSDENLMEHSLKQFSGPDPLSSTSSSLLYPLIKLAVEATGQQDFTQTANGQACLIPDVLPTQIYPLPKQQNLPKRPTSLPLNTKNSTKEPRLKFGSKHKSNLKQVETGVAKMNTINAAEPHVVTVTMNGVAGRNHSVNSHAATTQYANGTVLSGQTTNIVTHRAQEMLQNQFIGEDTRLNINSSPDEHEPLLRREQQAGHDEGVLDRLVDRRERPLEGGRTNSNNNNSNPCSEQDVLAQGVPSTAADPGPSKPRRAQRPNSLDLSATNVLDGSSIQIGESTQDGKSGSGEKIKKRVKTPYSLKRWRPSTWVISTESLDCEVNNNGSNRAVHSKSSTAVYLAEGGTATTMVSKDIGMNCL

MRC5 = MRC5 proliferation assay; format: cell-based; details: Homo sapiens, MRC5, read-out: IC50 MRC5 proliferation
[3] = Pharmacokinetic studies in Sprague Dawley rats; format: in vivo; details: rat, plasma
VEGFR2 = VEGFR2 (Homo sapiens, UniProt P35968); assay: KINOMEscan Profiling against 468 human kinases: VEGFR2; format: binding; details: 10,000 nM
[4] = other: via an Alzet pump, 12 mg/kg

VEGFR2, sequence (P35968 20-1356): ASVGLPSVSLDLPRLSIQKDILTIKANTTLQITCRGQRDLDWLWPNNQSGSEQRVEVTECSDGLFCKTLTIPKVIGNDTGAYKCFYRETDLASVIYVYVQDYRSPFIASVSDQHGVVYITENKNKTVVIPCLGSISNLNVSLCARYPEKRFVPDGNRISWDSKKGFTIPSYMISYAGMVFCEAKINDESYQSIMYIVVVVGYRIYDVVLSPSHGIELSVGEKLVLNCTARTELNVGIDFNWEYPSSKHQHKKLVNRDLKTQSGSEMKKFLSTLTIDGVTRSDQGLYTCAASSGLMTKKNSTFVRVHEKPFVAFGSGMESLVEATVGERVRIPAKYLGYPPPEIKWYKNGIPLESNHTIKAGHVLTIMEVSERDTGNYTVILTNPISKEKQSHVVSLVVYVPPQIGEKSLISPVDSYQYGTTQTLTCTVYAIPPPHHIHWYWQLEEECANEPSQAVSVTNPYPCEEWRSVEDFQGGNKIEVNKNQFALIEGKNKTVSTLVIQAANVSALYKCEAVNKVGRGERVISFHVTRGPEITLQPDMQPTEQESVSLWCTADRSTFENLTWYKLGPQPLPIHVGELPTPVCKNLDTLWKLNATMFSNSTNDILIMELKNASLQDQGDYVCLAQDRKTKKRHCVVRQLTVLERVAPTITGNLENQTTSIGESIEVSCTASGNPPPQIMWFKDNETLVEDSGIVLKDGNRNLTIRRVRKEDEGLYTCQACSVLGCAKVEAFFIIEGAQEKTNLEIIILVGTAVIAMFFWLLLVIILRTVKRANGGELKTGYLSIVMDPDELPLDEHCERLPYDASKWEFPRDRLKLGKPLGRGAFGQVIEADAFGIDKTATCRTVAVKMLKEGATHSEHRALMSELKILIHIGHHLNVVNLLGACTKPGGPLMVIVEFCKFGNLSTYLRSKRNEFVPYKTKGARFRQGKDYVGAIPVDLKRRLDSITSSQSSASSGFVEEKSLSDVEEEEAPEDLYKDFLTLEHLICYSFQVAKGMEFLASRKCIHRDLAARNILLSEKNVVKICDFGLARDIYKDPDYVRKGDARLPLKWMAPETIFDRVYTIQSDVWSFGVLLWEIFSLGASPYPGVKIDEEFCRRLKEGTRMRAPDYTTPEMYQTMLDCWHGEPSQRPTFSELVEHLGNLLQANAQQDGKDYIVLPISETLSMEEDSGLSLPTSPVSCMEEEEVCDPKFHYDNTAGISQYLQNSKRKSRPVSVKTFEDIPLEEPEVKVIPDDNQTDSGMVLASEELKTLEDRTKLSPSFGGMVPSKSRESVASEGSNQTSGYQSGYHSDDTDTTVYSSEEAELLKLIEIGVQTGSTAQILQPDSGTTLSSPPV

Right ventricular systolic pressure (RVSP) (Male SD rats; 14 days after removal from hypoxia, mean ± SEM) [mmHg] | Right ventricular systolic pressure (RVSP) (Male SD rats; 28 days after removal from hypoxia, mean ± SEM) [mmHg] | RVH by Fulton's Index (RV/(LV + IVS)) (Male SD rats; 14 days post-hypoxia, Cabo = SC + Alzet groups, mean ± SEM) | RVH compared to the normal control group (Male SD rats) | Induction of severe PAH (Male SD rats) | Kd [2] [nM] | AUC(0-t) [3, 4] [ng·h/mL] | Cmax [3, 4] [ng/mL] | half-life [3, 4] [h] | AUC(0-t) ([3]; sc, 20 mg/kg) [ng·h/mL] | Cmax ([3]; sc, 20 mg/kg) [ng/mL] | half-life ([3]; sc, 20 mg/kg) [h] | RV fibrosis (Picro-Sirius red, qualitative) (Male SD rats; days 14 and 28 after removal from hypoxia, SU5416H vs CaboH groups) | Activity against VEGFR2 in kinome screen (VEGFR2) | SMILES | IC50 [1] [nM] | IC50 (VEGFR2 kinase) [nM] | IC50 (MRC5) [nM]
40.0 ± 3.1 | 27.9 ± 1.9 | 0.36 ± 0.02 | no significant difference | did not induce severe PAH | > 10000 | 16800 | 238 ± 83 | 43 ± 8 | 27500 | 1620 ± 103 | 25.7 ± 10.8 |  |  | COc1cc2nccc(Oc3ccc(NC(=O)C4(C(=O)Nc5ccc(F)cc5)CC4)cc3)c2cc1OC [Cabozantinib, cabozantinib] | 4.9 | 0.035 | 549
 |  |  | significantly increased | induced severe PAH |  |  |  |  | 12.6 ± 2 | 4.97 ± 2.3 | 5 ± 4.7 | increase in RV fibrosis | potent | Cc1cc(C)c(/C=C2\C(=O)Nc3ccccc32)[nH]1 [SU5416] | 330 |  | 11700

Source: publication PMC8202272 (Pulmonary Circulation, 2021)
